High-throughput results: PubChem BioAssay, Broad Institute
Ecoli rRNA inh: inhibitors of bacterial rRNA selective over humanized ribosomes; E. coli WT GFP vs humanized-ribosome RFP mutants, fluorescence, 24 h; hits give low values; DMSO median 0, no signal -100; GFP signal change (wild-type ribosome), % (no concentration beside the values); actives 1.6% (n = 350,000);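 active = significant combined selectivity score with lowered wild-type GFP, culture density cut under 30%, mutant RFP and density less affected; inactive = any of these conditions unmet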
Xi reactivation: X-chromosome reactivation activator; XiGFP mouse fibroblasts, % GFP-positive cells imaging, 3 d; cells co-treated with 5-aza-dC sensitizer; scaled so ellipticine positive control = 100%; activation, % at 7.58 µM; actives 0.055% (n = 360,000); AID 743238;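 active = mean normalized replicate activation at least 10% and every replicate at or above 10%; inconclusive = only one of the two criteria met; inactive = mean below 10% and not all replicates reach 10%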;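 note: 0% = median of on-plate neutral control wells and 100% = ellipticine 6 µM median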
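assay system = SV40-immortalized XiGFP fibroblast cells, line 68-5-11 | buffer or medium = DMEM plus 5-aza-dC sensitizer | doses = single-point pinned compound dosing | times = 3-day compound exposure, then 15 min fixation at room temperature | benchmarks = positive control ellipticine, 6 µM final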
RAD52 inh: blocks human RAD52 DNA annealing; P43351; recombinant RAD52 DNA annealing, FRET fluorescence; actives 0.46% (n = 360,000); inhibition, % at 18.7 µM;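 active = every replicate showing at least 50% inhibition; inconclusive = mean inhibition at least 50% but not in every replicate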
RAD54 branch: blocks human RAD54 Holliday junction branch migration. inhibition, % at 10.4 µM. Q92698. actives 0.14% (n = 360,000). FAM/BHQ fluorescence. AID 602329;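 active = mean normalized replicate activity at least 40 and at least half of replicates scoring 40 or more; inconclusive = only one of the two criteria met; inactive = mean below 40 and under half of replicates reaching 40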;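 note: 0% = median of neutral control wells and 100% = median of positive control wells; inhibitors cause a drop in the FAM fluorescence signal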
Target sequence (Q92698 whole entry, looked up): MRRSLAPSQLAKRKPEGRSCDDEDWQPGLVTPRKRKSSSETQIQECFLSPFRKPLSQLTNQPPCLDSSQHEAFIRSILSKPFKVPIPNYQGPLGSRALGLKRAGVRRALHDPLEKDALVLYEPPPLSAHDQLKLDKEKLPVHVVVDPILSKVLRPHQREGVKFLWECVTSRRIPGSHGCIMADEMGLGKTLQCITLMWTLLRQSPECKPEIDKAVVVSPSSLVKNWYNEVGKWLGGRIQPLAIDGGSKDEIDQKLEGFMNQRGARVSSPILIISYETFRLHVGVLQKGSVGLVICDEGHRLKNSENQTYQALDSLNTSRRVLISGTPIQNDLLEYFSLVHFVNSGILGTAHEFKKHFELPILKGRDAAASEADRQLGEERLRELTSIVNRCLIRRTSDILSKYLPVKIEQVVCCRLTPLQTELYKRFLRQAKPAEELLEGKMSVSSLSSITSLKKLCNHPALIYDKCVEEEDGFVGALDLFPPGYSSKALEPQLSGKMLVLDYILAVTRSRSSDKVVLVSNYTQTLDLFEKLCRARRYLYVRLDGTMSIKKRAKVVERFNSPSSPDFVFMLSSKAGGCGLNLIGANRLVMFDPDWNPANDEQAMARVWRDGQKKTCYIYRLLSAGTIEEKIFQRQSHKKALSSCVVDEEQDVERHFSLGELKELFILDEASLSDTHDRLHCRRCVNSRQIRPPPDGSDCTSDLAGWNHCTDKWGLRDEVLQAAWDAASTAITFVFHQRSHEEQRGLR
E-selectin induc: E-selectin induction on HUVECs; P16581; HUVEC E-selectin immunofluorescence imaging; normalized: neutral wells 0, TNF-alpha wells 100; activation, % at 7.58 µM; actives 0.37% (n = 260,000);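 active = mean E-selectin-positive cell signal at least 10% of the positive control, reached in at least 60% of replicates, without over 20% cell loss; inconclusive = no rule given, readout overlaps actives, possibly toxicity-flagged; inactive = the rest, including those meeting only one limit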
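Test system: HUVEC; input: 3,000 HUVEC/well; measured by: immunofluorescence imaging; read-out: % PE-positive cells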
PglD inh: blocks C. jejuni PglD acetyltransferase activity. purified PglD enzyme, DTNB colorimetric CoA detection. inhibition, % at 12.5 µM. actives 0.098% (n = 360,000); in the data active = inhibition above about 16%, passing the limit was not always enough; inconclusive = no clear call, values can overlap the other calls
Rad54 DNA ctr: counter-screen for Rad54 inhibitors: DNA binding compounds. shares compounds with RAD54 branch. actives 8% (n = 460). Acridine orange-DNA displacement, fluorescence polarization, 20 min. AC50, µM (top dose mostly 35 µM), without a hit: at the top dose activity change, negative = DNA binding;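 active = signal drop giving an AC50 within twice the top valid tested concentration of each sample, actives reach about 35 µM in these data; inactive = activity opposite to expected, plus the rest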;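 note: polarization loss reports compound binding to salmon sperm DNA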
Active calls of the source: *; ? = inconclusive; · = not tested or not shown. In the library only some 2% were active in any assay of this set; here they are far more common.

SMILES | Ecoli rRNA inh | Xi reactivation | RAD52 inh | RAD54 branch | E-selectin induc | PglD inh | Rad54 DNA ctr
CC(O)CN=c1cc(-c2ccccc2)oc2ccc(Cl)cc12 (stereo unspecified) | -44 | · | 31 | 67* | · | -3 | ·
Cc1onc(-c2c(F)cccc2Cl)c1-c1nnc(-c2ccc(C(F)(F)F)cc2)o1 | 13 | 0 | -8 | 0 | 0 | -2 | ·
CCCCN(CC)CCCNC(=S)Nc1ccc2nc(N3CCN(CC)CC3)cc(C)c2c1 | 3 | 0 | 90* | 71* | · | -10 | 0%
O=C(COc1cc2oc(=O)c3c(c2cc1Cl)CCC3)NCCCn1ccnc1 | -17* | 0 | 4 | 16 | · | 0 | ·
COc1c(F)c(F)c(C(=O)Nc2ccc3oc(-c4ccncc4)nc3c2)c(F)c1F | · | · | · | 3 | · | -1 | ·
CN(C)CCCNc1nc2cc(-c3ccc(C(=O)N4CCN(C)CC4)cc3)sc2c(=O)n1C | 4 | 0 | 75* | ? | 0 | 0 | -16%
Cc1ccc(-c2nc(NCCCO)c3ccccc3n2)cc1 | -16 | 0 | -6 | ? | · | -4 | -2%
COc1ccc(CC(=O)Nc2nc(-c3ccc(F)c(F)c3)cs2)cc1 | -34 | 0 | -31 | 1 | · | 2 | ·
C[C@H](CO)N1C[C@H](C)[C@@H](CN(C)CC2CCCCC2)Oc2c(NC(=O)C3CCOCC3)cccc2C1=O | -5 | -1 | 22 | 4 | -4 | -1 | ·
COc1cccc2sc3ccc(NCCC4CCCN4C)cc3c(=O)c12 (stereo unspecified) | -6 | 0 | 13 | 61* | 0 | 2 | -12%
NCCN1CCN(CCN)CC1 | · | · | · | 50* | · | -11 | -11%
CCCNC(=O)C[C@H]1CC[C@@H]2[C@@H](COc3ccc(NC(=O)c4cccs4)cc3C(=O)N2C)O1 | -5 | 0 | 4 | 0 | 0 | 0 | ·
COCC(=O)N1[C@H](CO)[C@H]2c3ccccc3N(C(=O)c3ccccc3F)C[C@H]21 | -1 | 0 | 5 | 4 | 0 | -3 | ·
COc1ccccc1C#Cc1ccc2c(c1)O[C@@H](CN(C)Cc1ccncc1)[C@H](C)CN([C@@H](C)CO)S2(=O)=O | -5 | 0 | 4 | -7 | · | -1 | ·
COc1ccc(Cl)cc1-c1cc(C(=O)NCC2CCCCC2)[nH]n1 | -13 | 0 | -12 | -6 | 0 | · | ·
O=C(NNC(=O)c1cccs1)c1ccncc1 | 10 | 0 | 7 | · | · | · | ·
CCCNc1nc2nc3ccccn3c(=O)c2cc1C(=O)NCCN1CCOCC1 | 1 | 0 | 39 | ? | · | -3 | -12%
O=C(NCc1ccc2c(c1)OCO2)c1cc(COc2c(F)cccc2F)on1 | -9 | 0 | -4 | -4 | -1 | 0 | ·
CN1CCN(c2nc(-c3ccncc3)nc3ccccc23)CC1 | · | · | · | 87* | · | -1 | -11%
CC(C)NC(=O)N(C)C[C@@H]1Oc2ccc(NC(=O)CCC(F)(F)F)cc2CC(=O)N([C@@H](C)CO)C[C@H]1C | 5 | 0 | -12 | 2 | 113* | 3 | ·
Cc1noc(C)c1S(=O)(=O)N(C)C[C@H]1OCCCC[C@H](C)Oc2ccc(NC(=O)Nc3ccc(F)cc3)cc2C(=O)N([C@H](C)CO)C[C@@H]1C | 2 | 0 | -4 | -2 | 0 | -4 | ·
CNC(C)C#Cc1ccc2oc3cccc(OC)c3c(=O)c2c1 (stereo unspecified) | -16 | 0 | -5 | ? | · | -2 | -14%
Nc1c(C(=O)NCCN2CCOCC2)c2nc3ccccc3nc2n1-c1ccccc1 | · | · | · | 52* | · | -1 | 1%
Cc1ccc(C)c(N(CC(=O)NC2CCCC2)C(=O)c2oc(C(C)(C)C)cc2C)c1 | -16* | · | -10 | 4 | · | -6 | ·
C[C@H](CO)N1C[C@H](C)[C@H](CN(C)C(=O)CCC(F)(F)F)OCCCC[C@H](C)Oc2ccc(N(C)C)cc2C1=O | -4 | 1 | 8 | -5 | 0 | 1 | ·
SMILES | Ecoli rRNA inh | Xi reactivation | RAD52 inh | RAD54 branch | E-selectin induc | PglD inh | Rad54 DNA ctr
Cc1ccc(S(=O)(=O)NCCCNS(=O)(=O)c2ccccc2[N+](=O)[O-])cc1 | -4 | 0 | 1 | ? | · | 2 | -20%
NC(=O)C1CCN(c2nc(-c3ccccc3N)cs2)CC1 | · | 0 | · | -11 | 1 | 2 | ·
Nc1ccc(C(=O)OCC(=O)N2CCc3ccccc3C2)cc1[N+](=O)[O-] | -23* | 0 | 0 | 6 | · | 6 | ·
CC(Sc1ncnc2sc(-c3ccccc3)cc12)C(=O)N1CCNC1=O (stereo unspecified) | 9 | 0 | -16 | -3 | 39* | 1 | ·
C[C@@H]1CCCCO[C@@H](CN(C)Cc2ccc(C(=O)O)cc2)[C@H](C)CN([C@@H](C)CO)C(=O)c2cc(NC(=O)Nc3cccc4ccccc34)ccc2O1 | -4 | 0 | -12 | 7 | 0 | 6 | ·
Cc1ccc(S(=O)(=O)N(C)C[C@H]2Oc3ccc(NC(=O)Nc4ccc(C(F)(F)F)cc4)cc3C(=O)N([C@H](C)CO)C[C@@H]2C)cc1 | -1 | -1 | -6 | 2 | 1 | 0 | ·
COC(=O)C[C@H]1CC[C@H]2[C@H](COc3ccc(NC(=O)c4cc(F)cc(F)c4)cc3C(=O)N2C)O1 | -4 | 0 | · | -1 | 0 | -2 | ·
CN(C)C(CNC(=O)CCCN1C(=O)c2cccc3cccc(c23)C1=O)c1ccccc1 (stereo unspecified) | -8 | 0 | 18 | 57* | 0 | -5 | 1%
CCCN(CCC)c1nc(-c2ccccn2)nc2ccccc12 | -57 | 1 | 45 | 90* | 1 | -9 | -15%
Nc1cc2c3c(cccc3c1)C(=O)N(CCN1CCCC1)C2=O | 4 | 9 | 3 | 90* | 1 | 2 | 28µM*
CN(C)CCCn1c(SCC(=O)Nc2nc(-c3cccc(Br)c3)cs2)nc2ccccc2c1=O | -27 | 0 | 2 | ? | 0 | 0 | -19%
O=C(C[C@@H]1C=C[C@@H](NC(=O)c2cccc(F)c2)[C@H](CO)O1)NCCN1CCCC1 | 2 | -1 | -1 | -2 | -1 | 2 | ·
COc1ccc(S(=O)(=O)N(C)C[C@@H]2Oc3ccc(NC(=O)Nc4ccccc4)cc3CC(=O)N([C@@H](C)CO)C[C@H]2C)cc1 | -3 | 2 | 7 | 18 | 0 | -1 | ·
CC(C)CC#Cc1cnc2c(c1)C(=O)N([C@@H](C)CO)C[C@@H](C)[C@@H](CN(C)C(=O)CC1CC1)O2 | · | · | 6 | · | · | · | ·
Cc1ccc(-c2csc3nc[nH]c(=S)c23)cc1 | · | 0 | · | · | 2 | · | ·
c1cncc(CNc2ncnc3sccc23)c1 | 5 | 0 | -18 | · | -5 | · | ·
COc1ccccc1S(=O)(=O)N[C@@H]1CC[C@@H](CC(=O)NCc2cc(F)cc(F)c2)O[C@H]1CO | 1 | 0 | 9 | · | 0 | · | ·
C[C@H]1CN([C@@H](C)CO)C(=O)c2cccc(NC(=O)c3ccncc3)c2O[C@@H]1CN(C)Cc1ccc(C(=O)Nc2ccccc2N)cc1 | 2 | 1 | -16 | -4 | 58* | -1 | ·
